Compounds with a hit are over-represented: about 2.2% of the library has one in this group of screens.
IEC-6 tox – cytotoxicity in IEC-6 intestinal epithelial cells, primary screen, cytotoxicity control for KLF5 inhibitor project, cell-based, luminescence. IEC-6 cytotoxicity, luminescence viability. inhibition, % at 5 µM. 290,000 tested, 0.78% active. AID 1825, 2009
BaF3 parental – parental Ba/F3 cell viability inhibition, counter-screen for JAK2V617F inhibitor project, murine pro-B, CellTiter-Glo luminescence | inhibition, % at 5.6 µM | AID 1486, 2009 | CellTiter-Glo ATP luminescence | 220,000 tested, 1.1% active;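 active means inhibition above a per-campaign cutoff, the mean inhibition of all tested compounds plus 3 SD, cut at about 27% in these data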
APP transl inh – inhibitors of APP translation via 5'UTR reporter, primary screen, APP 5'UTR luciferase, SH-SY5Y cells | SH-SY5Y APP 5'UTR-luciferase reporter, luminescence | inhibition, % at 2 µM | 190,000 tested, 0.82% active | AID 1285, 2008;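 active means inhibition above a set limit, derived from the sample mean plus 3 SD, cut at about 45% in these data; inconclusive means one replicate passes the limit while the other fails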
bCat nuc transl – modulators of beta-catenin nuclear translocation, primary screen, imaging, HeLa cells, immunofluorescence, high-content. nuclear translocation activity, % at 5 µM. 190,000 tested, 0.3% active. AID 1665, 2009;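 active means nuclear translocation activity above 50% at 5 µM, with a well cell count of 50 or more; inconclusive means wells under 50 cells across six images, flagged as toxic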;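 further: per-cell ratio of nuclear to cytoplasmic median beta-catenin stain intensity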
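Assay system: human HeLa cells, native beta-catenin; doses: 5 µM primary, 0.02–20 µM confirmation; incubation: compound treatment 24 h, 37°C, 5% CO2; technique: fluorescence imaging of beta-catenin antibody stain plus DAPI; measure: % activation, nuclear-to-cytoplasmic median beta-catenin signal ratio per cell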
MT stabilize HCS – microtubule stabilizers in HeLa cells, primary screen, imaging, high-content imaging; HeLa tubulin immunostaining HCS, 24 h; share of cells brighter than vehicle mean+2SD; % tubulin-high responders, % at 10 µM; 200,000 tested, 0.83% active; AID 2205, 2009;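 active means plate Z-score above 3 for both tubulin-high and condensed-nucleus cell shares, with cell loss under 80%, at 10 µM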;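 further: anti alpha tubulin signal scored within the nucleus-defined area of each cell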
Ba/F3 V617F tox – reduced viability of JAK2V617F-dependent Ba/F3 cells, primary screen, JAK2V617F inhibitor project, cell-based, Ba/F3 EpoR-JAK2V617F, luminescence; ATP luminescence; inhibition, % at 5.6 µM; 220,000 tested, 1.1% active;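 active means inhibition above the campaign mean plus 3 SD over all tested compounds, cut at about 24% in these data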;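 further: cytokine-independent growth of Ba/F3 cells driven by EpoR plus mutant JAK2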
IEC-6 tox confirm – cytotoxic compounds in IEC-6 epithelial cells, confirmation, cytotoxicity control, cell-based, luminescence | shares compounds with IEC-6 tox | IEC-6 rat intestinal epithelial viability | inhibition, % at 5 µM | 1,900 tested, 63% active | AID 1907, 2009
Hits are given with their value. Unless noted, no stated cut-off is given here; in the data, active means inhibition above about 22%; inactive means the rest.

Screening COC(=O)c1ccc(NS(=O)(=O)c2cc(-c3cc(C)no3)ccc2OC)cc1 returned IEC-6 tox 63 and IEC-6 tox confirm 40.
`Cc1cccc(N2CCN(C(=O)c3cn(C)c(=O)c4c3c3ccccc3n4C)CC2)c1C` gave IEC-6 tox inactive, BaF3 parental inactive, APP transl inh inactive, bCat nuc transl inactive, MT stabilize HCS inactive and Ba/F3 V617F tox inactive.
Screening CCOc1ccc(N(Cc2cc3ccc(C)cc3[nH]c2=O)S(=O)(=O)c2ccccc2)cc1 returned IEC-6 tox 22.0 and IEC-6 tox confirm inactive.
Screening O=C(c1cccc(Br)c1)N1CCN(C(=O)c2cccc(Br)c2)CC1 returned IEC-6 tox inactive, BaF3 parental inactive, APP transl inh inactive, bCat nuc transl inactive, MT stabilize HCS inactive and Ba/F3 V617F tox inactive.
For NC(=O)CN1C(=O)C(=O)N(Cc2ccccc2Cl)C1=O the results were IEC-6 tox 44 and IEC-6 tox confirm inactive.
Screening COc1ccc(CCNC(=O)CCCc2ccccc2)cc1 returned IEC-6 tox inactive.
Screening Cc1ccc2cc(CN(c3ccccc3)S(=O)(=O)c3ccccc3)c(=O)[nH]c2c1 returned IEC-6 tox inactive, BaF3 parental inactive, bCat nuc transl inactive and Ba/F3 V617F tox inactive.
COc1ccc(C(=O)NC2CCCc3ccccc32)cc1[N+](=O)[O-] (centres undefined) was read as IEC-6 tox 36 and IEC-6 tox confirm inactive.
Screening COc1cc(C(=O)NCCOc2cc(C)cc(C)c2)cc(OC)c1OC returned IEC-6 tox 62 and IEC-6 tox confirm 42.
Cc1ccc(C(C)C)c(OCC(=O)NN=C(CCl)CCl)c1 was read as IEC-6 tox inactive, BaF3 parental inactive, bCat nuc transl inactive and Ba/F3 V617F tox inactive.
`O=c1[nH]c(/C=C/c2ccccc2F)nc2ccccc12` gave IEC-6 tox 79 and IEC-6 tox confirm 63.
`CCn1c(=O)c2cc(C(=O)NCCCOC)sc2c2ccccc21` gave IEC-6 tox 22 and IEC-6 tox confirm inactive.
`Cc1sc2ncnc(NCC3(N4CCOCC4)CCCCC3)c2c1C` gave IEC-6 tox inactive, BaF3 parental inactive, APP transl inh inactive, MT stabilize HCS inactive and Ba/F3 V617F tox inactive.
`CC12CCC(C(=O)Nc3nc4ccc(Br)cc4s3)(OC1=O)C2(C)C` (centres undefined) gave IEC-6 tox inactive, BaF3 parental inactive, APP transl inh inactive, bCat nuc transl inactive, MT stabilize HCS inactive and Ba/F3 V617F tox inactive.
Screening COc1ccc(/C=C2/NC(=O)CNC2=O)cc1 returned IEC-6 tox inactive.
Screening COc1cc2c(c(OC)c1OC)-c1ccc(OC)c(=O)cc1C(NC(C)=O)CC2 (centres undefined) returned IEC-6 tox 94.2 and IEC-6 tox confirm 80.1.
Screening COc1ccc(-c2noc(CCC(=O)O)n2)cc1 returned IEC-6 tox inactive, BaF3 parental inactive, APP transl inh inactive, bCat nuc transl inactive, MT stabilize HCS inactive and Ba/F3 V617F tox inactive.
`CCOC(=O)N1CCN(C(=O)c2noc(C(C)C)c2[N+](=O)[O-])CC1` gave IEC-6 tox inactive, BaF3 parental inactive, APP transl inh inactive, bCat nuc transl inactive, MT stabilize HCS inactive and Ba/F3 V617F tox inactive.
`COc1cccc(C(=O)COc2ccc3c(C)cc(=O)oc3c2)c1` gave IEC-6 tox 28.5 and IEC-6 tox confirm inactive.
Screening COc1cc2[nH]c(=S)nc(NCc3ccc(Cl)cc3)c2cc1OC returned IEC-6 tox 30 and IEC-6 tox confirm 42.
`COC(=O)c1cccc(NC(=O)/C=C/c2cccc([N+](=O)[O-])c2)c1` gave IEC-6 tox inactive, BaF3 parental inactive, APP transl inh inactive, bCat nuc transl inactive, MT stabilize HCS inactive and Ba/F3 V617F tox inactive.
Screening Cn1c(=O)c([N+](=O)[O-])c(Cl)c2ccccc21 returned IEC-6 tox 48.0, BaF3 parental inactive, APP transl inh 57.4, bCat nuc transl inactive, Ba/F3 V617F tox inactive and IEC-6 tox confirm 64.3.
Screening CC(=O)N1N=C(c2cccc(Cl)c2)OC1c1cccc([N+](=O)[O-])c1 (centres undefined) returned IEC-6 tox inactive, BaF3 parental inactive, APP transl inh inactive, bCat nuc transl inactive, MT stabilize HCS inactive and Ba/F3 V617F tox inactive.
COc1nccnc1NS(=O)(=O)c1ccc(NC(=O)c2cccc(C)c2)cc1 was read as IEC-6 tox inactive, BaF3 parental inactive, APP transl inh inactive, bCat nuc transl inactive, MT stabilize HCS inactive and Ba/F3 V617F tox inactive.
For CCCCN(C(=O)c1cc2ccccc2o1)c1c(N)n(CCC)c(=O)[nH]c1=O the results were IEC-6 tox inactive, BaF3 parental inactive, APP transl inh inactive, bCat nuc transl inactive, MT stabilize HCS inactive and Ba/F3 V617F tox inactive.
Screening O=[N+]([O-])c1cccc(C=Nc2cccc3ccccc23)c1O returned IEC-6 tox 32 and IEC-6 tox confirm inactive.
`CCN1C(=O)C(O)(C2COC(C)(C)CC2=O)c2cc(Br)ccc21` (centres undefined) gave IEC-6 tox 83.9, BaF3 parental 32.9, APP transl inh inactive, MT stabilize HCS inactive, Ba/F3 V617F tox inactive and IEC-6 tox confirm inactive.
For COc1cccc(C(=O)Nc2ccc3c(cc2=O)[C@@H](NC(C)=O)CCc2cc(OC)c(OC)c(OC)c2-3)c1 the results were IEC-6 tox 46.3 and IEC-6 tox confirm 38.9.
For C=C(C)COc1ccc(-c2n[nH]c(C)c2-c2ccc(OC)c(OC)c2)c(O)c1 the results were IEC-6 tox 75.4, BaF3 parental 75.7, bCat nuc transl inactive, Ba/F3 V617F tox 78.0 and IEC-6 tox confirm 48.8.
Screening C[C@@H]1CC=C[C@H]2[C@H]1C(=O)N(Cc1ccccc1)[C@H]2c1ccc2ccccc2c1Br returned bCat nuc transl inactive.
Cc1ccc(-n2nc(C(=O)N3CCOCC3)cc2-c2ccc(Cl)cc2)cc1 was read as IEC-6 tox inactive, BaF3 parental inactive, APP transl inh inactive, bCat nuc transl inactive, MT stabilize HCS inactive and Ba/F3 V617F tox inactive.
`COc1cccc(C(=O)Nc2ccc(F)cc2F)c1` gave IEC-6 tox inactive, BaF3 parental inactive, APP transl inh inactive, MT stabilize HCS inactive and Ba/F3 V617F tox inactive.
`COc1ccc(C(=O)c2ccc(N(C)C)cc2)c2ccccc12` gave IEC-6 tox 78, BaF3 parental 78, APP transl inh 92, bCat nuc transl inactive, MT stabilize HCS inactive, Ba/F3 V617F tox 77 and IEC-6 tox confirm 58.
`C=CCN(CC=C)S(=O)(=O)c1ccc2nc(NC(=O)C(C)C)sc2c1` gave IEC-6 tox 54, BaF3 parental 76, APP transl inh inactive, bCat nuc transl inactive, MT stabilize HCS inactive, Ba/F3 V617F tox 64 and IEC-6 tox confirm 47.
COc1cc(OC)c(C2=NOC(C(=O)NCc3cccs3)C2)cc1Cl (centres undefined) was read as IEC-6 tox 42.0, BaF3 parental inactive, APP transl inh inactive, bCat nuc transl inactive, MT stabilize HCS 19.4, Ba/F3 V617F tox inactive and IEC-6 tox confirm 40.8.
Screening COc1ccc(NC(=O)Cn2ncc(Cl)c(Cl)c2=O)cc1S(=O)(=O)N1CCOCC1 returned IEC-6 tox 41.3, BaF3 parental inactive, APP transl inh inactive, bCat nuc transl inactive, MT stabilize HCS inactive, Ba/F3 V617F tox inactive and IEC-6 tox confirm inactive.
